Data set [1] is described as follows: Dissociation constant, pKa of the compound. Format: physicochemical.
Data set [2] in a line: Partition coefficient, log D of the compound at pH 7.4. The format is physicochemical. To be noted: octanol/water.
Data set [3] can be described thus: Intrinsic aqueous solubility of the compound. The format is physicochemical. The conditions noted are these: read-out: Intrinsic_solubility. In a few lines: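 Determined on a Gemini Profiler by potentiometric titration (Avdeef–Bucher method), which also gave pKa; logD at pH 7.4.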
The test system of data set [4] is Mus musculus. Nature of the data set: Analgesic activity in mouse assessed as inhibition of acetic acid-induced writhing at 70 mg/kg, ig administered 1 hr before acetic acid challenge measured after 15 mins. The format is functional. The conditions noted are these: po, route intragastric. In a few lines:
(§1)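 Mice dosed by gavage with compound suspended in 0.5% CMC-Na; the model group got vehicle only. 1 h later, 0.7% acetic acid in saline was injected i.p. at 0.1 ml/10 g body weight. Writhes were counted 15 min after the stimulus. Results are mean ± SEM, n = 8.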

The test system of data set [5] is Mus musculus. Nature of the data set: Analgesic activity in mouse assessed as increase in tail-curl latency time at 100 mg/kg, ig measured after 60 mins by tail-immersion test. The format is functional, organism-based. On the set-up: dose 100 mg/kg. The essentials:
(§2)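 Mice dosed by gavage with 100 mg/kg suspended in 0.5% CMC-Na. Tail-curl latency in the tail-immersion test was recorded before dosing and at 30, 60, 90 and 120 min afterward. Results are given as mean ± SEM (n = 8), with one-way ANOVA against control.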

The test system of data set [6] is Mus musculus. Briefly: Antiinflammatory activity in mouse assessed as xylene-induced ear swollen extent at 100 mg/kg, ig administered 90 mins prior to xylene challenge measured after 30 mins (reference value: 132.8 +/-16.3%). The conditions noted are these: route intragastric. The format is functional. The essentials: (§3)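 Mice were given compound by gavage as a suspension in 0.5% CMC-Na; the vehicle group got 0.5% CMC-Na. 90 min later, 25 µl xylene was applied to both surfaces of the right ear, with the left ear as control. Mice were killed 30 min later. 8 mm punches were taken from both ears and weighed, and swelling was expressed relative to the left ear weight. Results are mean ± SEM, n = 8.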

For data set [7], the system named is Mus musculus. Nature of the data set: Antiinflammatory activity in mouse assessed as inhibition of xylene-induced ear swelling at 100 mg/kg, ig administered 90 mins prior to xylene challenge measured after 30 mins. The format is functional. To be noted: po, route intragastric. The essentials: as §3
The species entered for data set [8] is Mus musculus. Nature of the data set: animal or person. The conditions noted are these: Ear, po, read-out: INH.
Data set [9] has as its system Mus musculus. Nature of the data set: Analgesic activity in mouse assessed as increase in tail-curl latency time at 100 mg/kg, ig measured after 30 to 90 mins by tail-immersion test. Format: functional, organism-based. On the set-up: dose 100 mg/kg. In a few lines:
as §2

Data set [10] in a line: Equilibrium solubility of the compound by classical saturation shake flask method. Format: physicochemical. In a few lines: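 Equilibrium solubility measured by the classical saturation shake-flask method.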
In data set [11] the test system is Mus musculus. Briefly: Analgesic activity in mouse assessed as increase in tail-curl latency time at 100 mg/kg, ig measured after 30 to 120 mins by tail-immersion test. On the set-up: dose 100 mg/kg. The format is functional, organism-based. The essentials: as §2
The test system of data set [12] is Mus musculus. Briefly: Analgesic activity in mouse assessed as increase in tail-curl latency time at 100 mg/kg, ig measured after 90 mins by tail-immersion test. On the set-up: dose 100 mg/kg. Format: functional, organism-based. The essentials: as §2
Data set [13] deals with Mus musculus. Nature of the data set: Analgesic activity in mouse assessed as inhibition of acetic acid-induced writhing at 200 mg/kg, ig administered 1 hr before acetic acid challenge measured after 15 mins. Format: functional. To be noted: po, route intragastric. In a few lines: as §1

This is an account of results in ChEMBL document CHEMBL3232842, “Synthesis and pharmacological evaluation of novel limonin derivatives as anti-inflammatory and analgesic agents with high water solubility” (Bioorg Med Chem Lett, 2014).

The source made the active and inactive calls. No cut-off for these calls is given here.

Molecule `CN(C)CCO/N=C1/C[C@H]2C(C)(C)O[C@H]3CC(=O)OC[C@]32[C@H]2CC[C@]3(C)C(=CC(=O)O[C@H]3c3ccoc3)[C@]12C.Cl` showed a pKa in data set [1] of 8.88. Further, the logD in data set [2] came to 0.32. Also, the solubility in data set [3] was determined as 28900 µg/mL. The inhibition in vivo at 70 mg/kg with Mus musculus [4] is 30%. Moreover, the outcome in the data set on Mus musculus [5] was Active. The Ear swelling extent in the data set with Mus musculus [6] came out at 100.2%. The inhibition in vivo at 100 mg/kg in the data set on Mus musculus [7] was 24.6%.
For `COc1ccc2cc([C@H](C)C(=O)O)ccc2c1` [NAPROXEN], the inhibition in vivo at 150 mg/kg in the data set listed under Mus musculus [8] turned out to be 36.6%.
The molecule `CC1(C)O[C@H]2CC(=O)OC[C@]23[C@H]2CC[C@@]4(C)[C@H](c5ccoc5)OC(=O)[C@H]5O[C@]54[C@]2(C)/C(=N\OCCN2CCCCC2)C[C@@H]13.Cl` showed a pKa in [1] of 8.87. Further, the pH-dependent lipophilicity (logD) in data set [2] was found to be 0.44. Also, the solubility in data set [3] came out at 25300 µg/mL. Besides, in the data set with Mus musculus [4], the inhibition in vivo at 70 mg/kg was 70.5%. The result in the data set on Mus musculus [9] and with Mus musculus [5] was Active. Also, the Ear swelling extent in the data set with Mus musculus [6] is listed as 60.1%. Moreover, in the data set with Mus musculus [7], the inhibition in vivo at 100 mg/kg is 54.8%.
In the case of `CC1(C)O[C@H]2CC(=O)OC[C@@]23[C@H]1CC(=O)[C@@]1(C)C2=CC(=O)O[C@H](c4ccoc4)[C@]2(C)CC[C@@H]13` [DESOXYLIMONIN], the thermodynamic solubility in [10] was < 5 µg/mL. Also, the inhibition in vivo at 70 mg/kg in the data set on Mus musculus [4] is 24.6%. In addition, the Ear swelling extent with Mus musculus [6] came to 111.7%. Besides, the inhibition in vivo at 100 mg/kg in the data set on Mus musculus [7] turned out to be 15.9%. The result in the data set on Mus musculus [11] was inactive.
`CN(C)CCCO/N=C1/C[C@H]2C(C)(C)O[C@H]3CC(=O)OC[C@]32[C@H]2CC[C@]3(C)C(=CC(=O)O[C@H]3c3ccoc3)[C@]12C.Cl` had a pKa in data set [1] of 9.39. Also, the logD in data set [2] came to 0.19. The solubility in data set [3] is 9400 µg/mL. The inhibition in vivo at 70 mg/kg in the data set on Mus musculus [4] came out at 60.7%. Moreover, the outcome in the data set on Mus musculus [5] was Active. For the same molecule, in the data set with Mus musculus [6], the Ear swelling extent is recorded as 97.8%. Moreover, the inhibition in vivo at 100 mg/kg in the data set on Mus musculus [7] came out at 26.4%.
As to `CC1(C)O[C@H]2CC(=O)OC[C@]23[C@H]2CC[C@]4(C)C(=CC(=O)O[C@H]4c4ccoc4)[C@]2(C)/C(=N\OCCN2CCOCC2)C[C@@H]13.Cl`, in data set [1], the pKa amounted to 6.84. Further, the logD in data set [2] was determined as 2.52. Also, the solubility in [3] is 2100 µg/mL. Besides, in the data set on Mus musculus [4], the inhibition in vivo at 70 mg/kg was found to be 50%. In the data set on Mus musculus [5], the outcome was Active. Besides, the Ear swelling extent in the data set with Mus musculus [6] is reported as 96.1%. The inhibition in vivo at 100 mg/kg in the data set on Mus musculus [7] stood at 27.6%.
As to `CCN(CC)CCO/N=C1/C[C@H]2C(C)(C)O[C@H]3CC(=O)OC[C@]32[C@H]2CC[C@@]3(C)[C@H](c4ccoc4)OC(=O)[C@H]4O[C@]43[C@]12C.Cl`, the pKa in [1] is 9.17. In data set [2], this molecule showed a logD of 0.26. In addition, the solubility in data set [3] was found to be 14500 µg/mL. Moreover, in the data set with Mus musculus [4], the inhibition in vivo at 70 mg/kg worked out at 80%. For the same molecule, the result with Mus musculus [9] and in the data set on Mus musculus [12] was Active. Also, the Ear swelling extent in the data set with Mus musculus [6] was found to be 32.6%. Moreover, the inhibition in vivo at 100 mg/kg with Mus musculus [7] was 75.5%.
Take `CC1(C)O[C@H]2CC(=O)OC[C@]23[C@H]2CC[C@@]4(C)[C@H](c5ccoc5)OC(=O)[C@H]5O[C@]54[C@]2(C)C(=O)C[C@@H]13` [LIMONIN]: the solubility (thermodynamic) in data set [10] is < 5 µg/mL. Moreover, the inhibition in vivo at 70 mg/kg in the data set with Mus musculus [4] stood at 45.9%. In addition, the Ear swelling extent in the data set with Mus musculus [6] is on record as 89.3%. Also, the inhibition in vivo at 100 mg/kg in the data set on Mus musculus [7] worked out at 32.7%.
Turning to `CN(C)CCCO/N=C1/C[C@H]2C(C)(C)O[C@H]3CC(=O)OC[C@]32[C@H]2CC[C@@]3(C)[C@H](c4ccoc4)OC(=O)[C@H]4O[C@]43[C@]12C.Cl`, in data set [1], the pKa came to 9.28. In addition, the logD in data set [2] was determined as 0.37. The solubility in data set [3] was found to be 9600 µg/mL. The inhibition in vivo at 70 mg/kg in the data set with Mus musculus [4] was determined as 64.1%. For the same molecule, the outcome in the data set on Mus musculus [9] was Active. Moreover, the Ear swelling extent in the data set with Mus musculus [6] was 71.6%. Moreover, the inhibition in vivo at 100 mg/kg in the data set with Mus musculus [7] was determined as 46.1%.
In data set [1], `CN(C)CCO/N=C1/C[C@H]2C(C)(C)O[C@H]3CC(=O)OC[C@]32[C@H]2CC[C@@]3(C)[C@H](c4ccoc4)OC(=O)[C@H]4O[C@]43[C@]12C.Cl` yielded a pKa of 8.78. Moreover, the logD in data set [2] was 0.59. In addition, in [3], the solubility was determined as 17800 µg/mL. The inhibition in vivo at 70 mg/kg in the data set with Mus musculus [4] came to 68.6%. Also, the outcome with Mus musculus [9] was Active. The Ear swelling extent with Mus musculus [6] came out at 72.4%. In addition, the inhibition in vivo at 100 mg/kg in the data set on Mus musculus [7] came to 45.5%.
The molecule `CC1(C)O[C@H]2CC(=O)OC[C@]23[C@H]2CC[C@@]4(C)[C@H](c5ccoc5)OC(=O)[C@H]5O[C@]54[C@]2(C)/C(=N\OCCN2CCOCC2)C[C@@H]13.Cl` displayed a pKa in data set [1] of 6.11. This molecule also displayed a logD in data set [2] of 2.45. Further, the solubility in data set [3] came to 4500 µg/mL. Further, the inhibition in vivo at 70 mg/kg in the data set on Mus musculus [4] is 58%. Also, in the data set with Mus musculus [9], the outcome was Active. Besides, in the data set with Mus musculus [6], the Ear swelling extent was 62.4%. In addition, the inhibition in vivo at 100 mg/kg in the data set with Mus musculus [7] came to 53%.
For the molecule `CC1(C)O[C@H]2CC(=O)OC[C@]23[C@H]2CC[C@]4(C)C(=CC(=O)O[C@H]4c4ccoc4)[C@]2(C)/C(=N\OCCN2CCCCC2)C[C@@H]13.Cl`, the pKa in data set [1] was 8.52. In data set [2], this molecule had a logD of 0.81. Also, the solubility in data set [3] was 19800 µg/mL. Besides, in the data set with Mus musculus [4], the inhibition in vivo at 70 mg/kg was 44.3%. Besides, the result in the data set with Mus musculus [5] was Active. In the data set with Mus musculus [6], the Ear swelling extent is reported as 99.1%. Moreover, the inhibition in vivo at 100 mg/kg in the data set with Mus musculus [7] is 25.4%.
In [1], `CCN(CC)CCO/N=C1/C[C@H]2C(C)(C)O[C@H]3CC(=O)OC[C@]32[C@H]2CC[C@]3(C)C(=CC(=O)O[C@H]3c3ccoc3)[C@]12C.Cl` had a pKa of 9.49. Also, in data set [2], the pH-dependent lipophilicity (logD) was determined as 0.57. The solubility in [3] came to 1900 µg/mL. For the same molecule, the inhibition in vivo at 70 mg/kg in the data set on Mus musculus [4] is 33.2%. Moreover, in the data set on Mus musculus [5], the outcome was Active. Moreover, the Ear swelling extent in the data set with Mus musculus [6] came to 108.2%. In the data set on Mus musculus [7], the inhibition in vivo at 100 mg/kg came to 18.4%.
In the case of `CC(=O)Oc1ccccc1C(=O)O` [ASPIRIN], in the data set with Mus musculus [13], the inhibition in vivo at 200 mg/kg was determined as 71.8%.
